SIRT5 inh – inhibitors of human sirtuin-5 desuccinylase; Q9NXA8; Purified SirT5, succinyl-peptide AMC, trypsin-coupled fluorescence; inhibition, % at 15 µM; 1.1% of 330,000 active; AID 652115; in the data active = inhibition above about 15%
Target sequence (Q9NXA8 whole entry, looked up): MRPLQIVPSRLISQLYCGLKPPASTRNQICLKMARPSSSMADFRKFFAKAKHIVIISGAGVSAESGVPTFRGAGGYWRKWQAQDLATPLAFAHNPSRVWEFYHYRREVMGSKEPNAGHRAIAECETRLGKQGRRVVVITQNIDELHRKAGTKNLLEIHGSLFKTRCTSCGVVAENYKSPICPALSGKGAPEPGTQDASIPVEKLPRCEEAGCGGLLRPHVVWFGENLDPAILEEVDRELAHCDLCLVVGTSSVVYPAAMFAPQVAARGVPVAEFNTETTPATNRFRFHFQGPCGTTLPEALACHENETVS
rRNA inh HTS – inhibitors of bacterial rRNA selective over humanized ribosomes; E. coli WT GFP vs humanized-ribosome RFP mutants, fluorescence, 24 h; stronger effect = lower value; DMSO median 0, no signal -100; GFP signal change (wild-type ribosome), % (no concentration beside the values); 1.6% of 350,000 active; AID 720706;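 active = significant combined selectivity score with lowered wild-type GFP, culture density cut under 30%, mutant RFP and density less affected; inactive = any of these conditions unmet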
E-selectin induc – induces E-selectin expression in human endothelial cells | 0.37% of 260,000 active | P16581 | AID 686992 | HUVEC E-selectin immunofluorescence imaging; normalized: neutral wells 0, TNF-alpha wells 100 | activation, % at 7.58 µM;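 active = mean E-selectin-positive cell signal at least 10% of the positive control, reached in at least 60% of replicates, without over 20% cell loss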
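assay system = HUVEC, human umbilical vein endothelial cells | input = 3,000 HUVEC seeded per well | medium = EGM-2 growth medium on 0.1% gelatin-coated wells | dosing = one compound dose added by pin transfer | signal = immunofluorescence imaging | read-out basis = % PE-positive cells | control set = TNF-alpha, DMSO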
C2C12 statin – suppression of simvastatin myotoxicity | C2C12 myotubes + simvastatin, ATP luminescence, 48 h; scaled: DMSO 0, geranylgeraniol control 100 | rescue of ATP level, % at 7.49 µM | AID 602340 | 0.78% of 330,000 active;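 active = mean ATP rescue above about 67%, or every replicate alone reaching that limit, limit read from the data, passing the limit was not always enough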;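 also: myotubes were challenged with 10 µM simvastatin during compound exposure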
FN deposition inh – fibronectin deposition inhibition; inhibition, % at 12.6 µM; AH1F fibroblasts, Alexa488-fibronectin deposition fluorescence, overnight; 0.086% of 350,000 active;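 active = mean inhibition across replicates of 30% or more, regardless of how many single replicates reach that level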;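 also: positive control wells lacked labelled fibronectin entirely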
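material = AH1F fibroblast monolayer depositing Alexa488-labelled fibronectin into matrix | amount = 10000 AH1F cells/well | buffer or medium = DMEM plus 2% serum, read in PBS | incubation = 1 h cell adhesion before compound, then overnight fibronectin incubation | detection = fluorescence at 485 nm excitation, 525 nm emission | evaluation = percent inhibition as loss of matrix-bound fibronectin fluorescence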
FGF22 binding – shifts melting point of recombinant human FGF22 | Q9HCT0 | recombinant FGF22 thermal shift, SYPRO orange fluorescence; percent of sucrose octasulfate shift, DMSO zero | activity (Tm shift, normalised), % at 9.99 µM | 1.5% of 340,000 active | AID 651658;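 active = mean Tm shift, scaled 0 neutral to 100 positive control, at about 1.3% or above, every replicate too, limit read from the data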
Target sequence (Q9HCT0 whole entry, looked up): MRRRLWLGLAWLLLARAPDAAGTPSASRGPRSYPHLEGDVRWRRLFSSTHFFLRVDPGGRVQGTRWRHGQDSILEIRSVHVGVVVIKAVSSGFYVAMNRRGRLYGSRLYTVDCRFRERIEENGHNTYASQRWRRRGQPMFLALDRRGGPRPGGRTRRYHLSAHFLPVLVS
Starred values were filed as active, the others as inactive; x = no result shown; ! = a repeat was not active. Sampled rows, rich in hits. Any-hit rate of the full collection: about 4%.

SMILES	SIRT5 inh	rRNA inh HTS	E-selectin induc	C2C12 statin	FN deposition inh	FGF22 binding
CCCNC(=O)/C=C/C(=O)O	-1	5	x	x	16	44*
O=C(c1ccccc1)c1nccn1-c1ccc(Cl)nn1	-5	-36*	0	x	7	0
CCCNC(=O)c1cn(CC)c2cc(N3CCN(C(=O)c4ccco4)CC3)c(F)cc2c1=O	-5	-53	0	-15	7	0
C[C@@H]1CN([C@@H](C)CO)C(=O)c2cccc(NS(C)(=O)=O)c2O[C@H]1CN(C)CC1CCCCC1	7	4	0	103*!	8	0
CCSCC1COC(c2cccn2Cc2ccc(C)cc2)=N1 (configuration not stated)	x	x	x	-1	-1	x
O=[N+]([O-])c1ccccc1N/N=C1\CC2CC=CC12 (configuration not stated)	13	-29*	2	x	9	0
O=C(C[C@H]1C=C[C@H](NC(=O)Nc2ccc(F)cc2)[C@@H](CO)O1)NCc1ccccn1	1	-3	0	-3	-7	0
C[C@@H]1CN([C@@H](C)CO)C(=O)c2cc(NS(=O)(=O)c3ccccc3)ccc2O[C@@H](C)CCCCO[C@@H]1CN(C)S(=O)(=O)c1ccccc1	17*	-4	0	x	-4	0
COC(=O)c1nn(C23CC4CC(CC(C4)C2)C3)c2c1C(=O)N(c1ccc(Br)cc1)C2=O	x	x	x	68*	x	x
Cc1ccc(-c2ccc(C3[C@@H]4CN(S(=O)(=O)c5ccccc5)C[C@H]3N4)cc2)cc1 (some centres not stated)	-3	1	0	x	1	x
CCCCCCOc1ccc(C(CC(N)=O)C(=O)O)cc1 (configuration not stated)	0	7	80*	107*	0	0
O=C(NC1CCCCC1)N[C@H]1C=C[C@@H](CC(=O)N2CCOCC2)O[C@H]1CO	3	-1	-1	3	x	0
CCCC[n+]1c(C)sc2ccc(C)cc21	2	6	0	x	-12	43*
O=C(Nc1nc(-c2ccccc2)ns1)c1cccs1	2	-38*	x	6	x	0
COc1ccc(/C(O)=C2/C(=O)C(=O)N(Cc3cccnc3)C2c2ccncc2)cc1F (configuration not stated)	x	x	x	19	x	x
Nc1nnc(-c2ccccc2)c(-c2ccccc2)n1	x	x	x	121*	4	x
O=C(Cc1ccc(Cl)cc1)NCCc1c[nH]c2ccccc12	-2	-20	0	3	-5	0
CCOc1ccc2ccc(OCC)c(/C=N/n3cnnc3)c2c1	0	-27*	0	-27	4	0
O=C(c1cnc2ccc3ccccc3c2c1)c1cc(F)ccc1O	-4	3	x	x	5	0
CC(C)[C@H]1C(=O)N[C@@H](c2cccc(Cl)c2)CC=CC[C@H](C)Oc2ccccc2C(=O)N1C (mixture of isomers)	x	0	x	x	-19	x
CCOC(=O)C1=C2c3ccc4ccccc4c3CC(C)(C)N2C(=O)C1=O	-1	-29*	-3	x	11	0
CCC(=O)N1[C@H](CO)[C@@H](c2ccccc2)C12CN(CC1CCOCC1)C2	-2	5	0	x	x	0
CC(C)(C)NC(=O)NC(=O)CN1CCCCCCC1	-17	17	x	x	x	0
O=C(c1ccccn1)N1CCN(S(=O)(=O)c2ccc(F)cc2)CC1	2	16	1	x	5	1
COc1ccc(CN(C)C[C@H]2Oc3ccc(NC(=O)Cc4cn(C)c5ccccc45)cc3C(=O)N([C@@H](C)CO)C[C@@H]2C)cc1	1	1	0	-12	x	0
O=c1ccc(-c2nc3cc(Cl)ccc3n2Cc2ccccc2)c[nH]1	-2	-21	x	24	1	x
CCCC(=O)Nc1ccc2c(c1)C(=O)N(C)[C@@H]1CC[C@@H](CC(=O)N3CCc4ccccc4C3)O[C@H]1CO2	x	-3	0	-2	-12	-1
CCOC(=O)C1CCN(S(=O)(=O)c2cc(Br)cc3c2N(C(C)=O)C(C)C3)CC1 (configuration not stated)	x	x	x	88*	2	x
CCNC[C@@H]1[C@@H](c2ccc(-c3ccc(F)cc3)cc2)[C@@H](CO)N1C(=O)C1CC1	x	-1	x	x	1	x

Source: PubChem
